Test results as given in ChEMBL document CHEMBL3576820, “Discovery of benzimidazole oxazolidinediones as novel and selective nonsteroidal mineralocorticoid receptor antagonists” (ACS Med Chem Lett, 2015).
Active and inactive are the calls of the source. The calls are words filed in the database; no cut-off is given here.

Tests used:
[1] = biological target: T1, Mineralocorticoid receptor (Homo sapiens, UniProt P08235); experiment: Antagonist activity at human mineralocorticoid receptor overexpressed in CHOK1 cells assessed as inhibition of aldosterone-induced protein interaction with coactivator peptide after 6 hrs by luminescence assay; format: cell-based, CHO-K1
T1 sequence (P08235 whole entry): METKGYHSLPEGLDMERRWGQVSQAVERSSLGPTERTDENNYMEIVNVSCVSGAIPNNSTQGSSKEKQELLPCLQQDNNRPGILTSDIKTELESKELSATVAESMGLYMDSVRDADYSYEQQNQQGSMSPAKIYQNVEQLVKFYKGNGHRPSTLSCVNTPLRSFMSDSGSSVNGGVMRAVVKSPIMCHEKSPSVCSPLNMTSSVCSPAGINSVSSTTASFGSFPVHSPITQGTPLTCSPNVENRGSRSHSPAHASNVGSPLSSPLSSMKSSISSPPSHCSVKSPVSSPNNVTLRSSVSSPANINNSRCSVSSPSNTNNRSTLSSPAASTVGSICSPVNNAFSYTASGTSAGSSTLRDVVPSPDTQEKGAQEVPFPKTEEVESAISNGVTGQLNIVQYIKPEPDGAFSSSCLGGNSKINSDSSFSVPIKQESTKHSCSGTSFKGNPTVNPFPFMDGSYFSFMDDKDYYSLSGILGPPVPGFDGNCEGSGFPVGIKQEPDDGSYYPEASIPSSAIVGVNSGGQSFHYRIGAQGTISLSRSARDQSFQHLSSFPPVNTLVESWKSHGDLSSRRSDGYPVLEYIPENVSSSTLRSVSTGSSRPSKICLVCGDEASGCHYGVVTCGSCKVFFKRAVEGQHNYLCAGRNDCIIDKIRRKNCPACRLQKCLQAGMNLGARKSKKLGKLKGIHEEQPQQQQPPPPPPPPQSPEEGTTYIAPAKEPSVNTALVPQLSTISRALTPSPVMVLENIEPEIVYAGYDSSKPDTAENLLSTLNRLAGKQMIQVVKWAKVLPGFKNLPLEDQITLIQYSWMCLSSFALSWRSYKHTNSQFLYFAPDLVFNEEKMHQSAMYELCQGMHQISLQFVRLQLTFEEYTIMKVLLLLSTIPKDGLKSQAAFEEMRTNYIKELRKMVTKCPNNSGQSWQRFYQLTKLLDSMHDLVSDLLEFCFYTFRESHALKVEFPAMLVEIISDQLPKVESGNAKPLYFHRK

[2] = Metabolic stability in human liver microsomes assessed as compound remaining at 1 uM after 0.5 hrs; format: ADME; conditions: read-out: Stability
[3] = Metabolic stability in rat liver microsomes assessed as compound remaining at 1 uM after 0.5 hrs; format: ADME; conditions: read-out: Stability
[4] = biological target: T2, Estrogen receptor (Homo sapiens) (UniProt P03372); experiment: Agonist activity at human estrogen receptor alpha by cell-based assay
T2 sequence (whole entry): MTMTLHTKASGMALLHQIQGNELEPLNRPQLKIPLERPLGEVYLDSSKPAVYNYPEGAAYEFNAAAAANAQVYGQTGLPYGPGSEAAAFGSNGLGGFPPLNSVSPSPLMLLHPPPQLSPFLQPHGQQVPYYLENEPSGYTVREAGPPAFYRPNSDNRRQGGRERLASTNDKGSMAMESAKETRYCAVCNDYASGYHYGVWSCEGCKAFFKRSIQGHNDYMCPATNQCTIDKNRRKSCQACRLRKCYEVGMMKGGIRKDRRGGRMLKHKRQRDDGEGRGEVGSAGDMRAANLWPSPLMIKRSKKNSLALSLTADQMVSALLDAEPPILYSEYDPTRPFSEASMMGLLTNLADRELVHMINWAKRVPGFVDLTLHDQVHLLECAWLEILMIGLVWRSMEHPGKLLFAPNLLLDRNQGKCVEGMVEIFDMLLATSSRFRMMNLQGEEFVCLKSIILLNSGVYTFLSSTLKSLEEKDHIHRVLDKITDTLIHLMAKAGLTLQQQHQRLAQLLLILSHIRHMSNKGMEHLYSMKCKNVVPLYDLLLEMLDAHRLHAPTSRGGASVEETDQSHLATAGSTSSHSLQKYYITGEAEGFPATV

[5] = biological target: T3, Progesterone receptor (Homo sapiens) (UniProt P06401); experiment: Agonist activity at human progesterone receptor beta by cell-based assay
T3 sequence (whole entry): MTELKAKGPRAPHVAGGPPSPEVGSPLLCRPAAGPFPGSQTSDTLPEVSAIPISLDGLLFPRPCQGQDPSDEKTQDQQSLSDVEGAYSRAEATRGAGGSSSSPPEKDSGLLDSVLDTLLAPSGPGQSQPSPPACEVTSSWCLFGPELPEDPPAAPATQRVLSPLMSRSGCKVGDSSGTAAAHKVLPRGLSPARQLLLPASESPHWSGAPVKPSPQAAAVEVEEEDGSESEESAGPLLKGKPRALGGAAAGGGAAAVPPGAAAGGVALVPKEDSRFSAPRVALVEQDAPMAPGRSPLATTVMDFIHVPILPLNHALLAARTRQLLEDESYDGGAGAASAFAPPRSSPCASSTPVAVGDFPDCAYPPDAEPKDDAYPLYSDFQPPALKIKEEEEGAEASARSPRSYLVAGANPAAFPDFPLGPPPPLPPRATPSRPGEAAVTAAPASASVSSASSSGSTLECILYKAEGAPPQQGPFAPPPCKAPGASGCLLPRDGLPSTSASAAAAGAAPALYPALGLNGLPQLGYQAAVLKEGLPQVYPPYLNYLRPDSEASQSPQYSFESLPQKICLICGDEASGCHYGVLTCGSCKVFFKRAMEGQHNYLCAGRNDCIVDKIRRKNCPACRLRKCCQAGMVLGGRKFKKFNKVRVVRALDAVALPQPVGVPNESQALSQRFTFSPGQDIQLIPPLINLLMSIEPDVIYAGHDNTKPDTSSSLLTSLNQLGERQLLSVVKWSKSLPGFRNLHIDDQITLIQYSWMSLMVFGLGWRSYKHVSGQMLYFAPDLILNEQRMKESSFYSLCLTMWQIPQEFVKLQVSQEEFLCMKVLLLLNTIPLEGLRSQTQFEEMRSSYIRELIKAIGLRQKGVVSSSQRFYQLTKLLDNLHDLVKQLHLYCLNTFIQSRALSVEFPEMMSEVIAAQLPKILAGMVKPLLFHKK

[6] = biological target: T4, Mineralocorticoid receptor (Homo sapiens) (UniProt P08235); experiment: Agonist activity at human mineralocorticoid receptor by cell-based assay
T4 sequence (whole entry): T1 sequence (P08235 whole entry)

[7] = Oral bioavailability in Wistar han rat at 2 mg/kg; format: ADME, organism-based; conditions: in vivo
Summary of the method: (§1)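 Wistar Han rats. IV dose 1 mg/kg in DMSO/PEG200/water (10:60:30), n=2. Oral dose 2 mg/kg in imwitor/tween (1:1) by gavage, n=3. Values are averages. Derived: F%, plasma clearance, Vdss, terminal half-life and oral AUC normalized to dose.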

[8] = Plasma clearance in Wistar han rat at 2 mg/kg, po and 1 mg/kg, iv; format: ADME, organism-based; summary of the method: as §1
[9] = Volume of distribution at steady state in Wistar han rat at 2 mg/kg, po and 1 mg/kg, iv; format: ADME, organism-based; conditions: in vivo, read-out: Vdss; summary of the method: as §1
[10] = Terminal half life in Wistar han rat at 2 mg/kg, po and 1 mg/kg, iv; format: ADME, organism-based; conditions: in vivo, read-out: beta t1/2 (converted); summary of the method: as §1
Rattus norvegicus [11] = experiment: Dose normalized AUC in Wistar han rat at 2 mg/kg, po; format: ADME, organism-based; conditions: in vivo; summary of the method: as §1
[12] = Fraction unbound in 10% human plasma; format: ADME, cell-free; conditions: 10% plasma
Summary of the method: (§2)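 Free fraction measured in the presence of 10% plasma (human or rat), taken as correlating with the free fraction in whole plasma.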

[13] = Fraction unbound in 10% rat plasma; format: ADME, cell-free; conditions: 10% plasma; summary of the method: as §2
[14] = Plasma protein binding in human; format: ADME, cell-free; conditions: read-out: PPB
[15] = Plasma protein binding in rat; format: ADME, cell-free; conditions: read-out: PPB
Rattus norvegicus [16] = experiment: Natriuretic activity in WKY rat at 30 to 100 mg/kg, po measured over 6 hrs; format: functional, organism-based

SMILES	IC50 [1]	remaining at 0.5 h, 1 µM [2]	remaining at 0.5 h, 1 µM [3]	Activity [4]	Activity [5]	Activity [6]	bioavailability [7]	clearance [8]	Vd [9]	half-life [10]	AUC/dose (Rattus norvegicus [11])	fraction unbound [12]	fraction unbound [13]	fraction unbound [14]	fraction unbound [15]	Activity (Rattus norvegicus [16])
C[C@H](c1ccc(F)cc1)N1C(=O)O[C@](Cc2ccccc2)(c2nc3c(C(F)(F)F)cccc3[nH]2)C1=O	150 nM	77%	51%	inactive	inactive	inactive	44%	23 mL/min/kg	3.4 L/kg	2.4 h	0.067 µM·kg·h/mg	0.002	0.005	< 0.01	< 0.01	
CC(=O)S[C@@H]1CC2=CC(=O)CC[C@]2(C)[C@H]2CC[C@@]3(C)[C@@H](CC[C@@]34CCC(=O)O4)[C@H]12				inactive	inactive	inactive										Active
C[C@H](c1ccc(F)cc1)N1C(=O)O[C@](Cc2ccccc2)(c2nc3cc(-c4cn[nH]c4)ccc3[nH]2)C1=O	42 nM	97%	63%	inactive	inactive	inactive										
CC(=O)Nc1cccc2[nH]c([C@@]3(Cc4ccccc4)OC(=O)N([C@H](C)c4ccc(F)cc4)C3=O)nc12	1100 nM	89%	41%	inactive	inactive	inactive										
